Measurements published in ChEMBL document CHEMBL1275390, “Synthesis and discovery of water-soluble microtubule targeting agents that bind to the colchicine site on tubulin and circumvent Pgp mediated resistance” (J Med Chem, 2010).
The source made the active and inactive calls. The rule behind the calls is not given here.

Assays:
SK-OV-3 [1] = test: Antiproliferative activity against human SKOV3 cells by sulforhodamine B assay; type: functional, cell-based
In short: (§1)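 Antiproliferative read-out by sulforhodamine B assay. HeLa and SK-OV-3 cells were from ATCC; SK-OV-3 MDR-1-6/6 is the Pgp-overexpressing, MDR-1-transduced isogenic partner of the parental line. Each IC50 is the mean of at least 3 independent experiments, with triplicate points in each.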

SK-OV-3 [2] = test: Antiproliferative activity against human SKOV3 cells expressing MDR1-6/6 by sulforhodamine B assay; type: functional, cell-based; in short: as §1
SK-OV-3 [3] = test: Relative resistance, ratio of IC50 for human SKOV3 cells expressing MDR1-6/6 to IC50 for human SKOV3 cells; type: functional
In short: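 Relative resistance (Rr) is the SRB-derived IC50 in Pgp-overexpressing, MDR-1-transduced SK-OV-3 MDR-1-6/6 cells divided by the IC50 in parental SK-OV-3 cells.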

HeLa [4] = test: Antiproliferative activity against human HeLa cells expressing tubulin 3beta by sulforhodamine B assay; type: functional, cell-based
HeLa [5] = test: Relative resistance, ratio of IC50 for human HeLa cells expressing tubulin 3beta to IC50 for human HeLa cells; type: functional
MDA-MB-435 [6] = test: Antiproliferative activity against human MDA-MB-435 cells by sulforhodamine B assay; type: functional, cell-based
In short: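 SRB assay against cancer cells obtained from ATCC (MDA-MB-435, HeLa). IC50 is the concentration giving 50% inhibition of proliferation, taken as the mean of at least 3 independent experiments, each run in triplicate points.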

HeLa [7] = test: Antiproliferative activity against human HeLa cells by sulforhodamine B assay; type: functional, cell-based; in short: as §1
CCRF-CEM = test: Growth inhibition of human CCRF-CEM cells by sulforhodamine B assay; type: functional
HL-60(TB) = test: Growth inhibition of human HL-60(TB) cells by sulforhodamine B assay; type: functional
K562 = test: Growth inhibition of human K562 cells by sulforhodamine B assay; type: functional
MOLT-4 = test: Growth inhibition of human MOLT4 cells by sulforhodamine B assay; type: functional
SR = test: Growth inhibition of human SR cells by sulforhodamine B assay; type: functional
A549 = test: Growth inhibition of human A549 cells by sulforhodamine B assay; type: functional
EKVX = test: Growth inhibition of human EKVX cells by sulforhodamine B assay; type: functional
HOP-62 = test: Growth inhibition of human HOP62 cells by sulforhodamine B assay; type: functional
HOP-92 = test: Growth inhibition of human HOP92 cells by sulforhodamine B assay; type: functional
NCI-H226 = test: Growth inhibition of human NCI-H226 cells by sulforhodamine B assay; type: functional
NCI-H23 = test: Growth inhibition of human NCI-H23 cells by sulforhodamine B assay; type: functional
NCI-H322M = test: Growth inhibition of human NCI-H322M cells by sulforhodamine B assay; type: functional
NCI-H460 = test: Growth inhibition of human NCI-H460 cells by sulforhodamine B assay; type: functional
NCI-H522 = test: Growth inhibition of human NCI-H522 cells by sulforhodamine B assay; type: functional
COLO 205 = test: Growth inhibition of human COLO205 cells by sulforhodamine B assay; type: functional
HCC 2998 = test: Growth inhibition of human HCC2998 cells by sulforhodamine B assay; type: functional
HCT-15 = test: Growth inhibition of human HCT15 cells by sulforhodamine B assay; type: functional
HT-29 = test: Growth inhibition of human HT-29 cells by sulforhodamine B assay; type: functional
KM12 = test: Growth inhibition of human KM12 cells by sulforhodamine B assay; type: functional
SW-620 = test: Growth inhibition of human SW620 cells by sulforhodamine B assay; type: functional
SF-268 = test: Growth inhibition of human SF268 cells by sulforhodamine B assay; type: functional
SF-295 = test: Growth inhibition of human SF295 cells by sulforhodamine B assay; type: functional
SF-539 = test: Growth inhibition of human SF539 cells by sulforhodamine B assay; type: functional
SNB-19 = test: Growth inhibition of human SNB19 cells by sulforhodamine B assay; type: functional
SNB-75 = test: Growth inhibition of human SNB75 cells by sulforhodamine B assay; type: functional
U-251 = test: Growth inhibition of human U251 cells by sulforhodamine B assay; type: functional
LOX IMVI = test: Growth inhibition of human LOXIMVI cells by sulforhodamine B assay; type: functional
M14 = test: Growth inhibition of human M14 cells by sulforhodamine B assay; type: functional
MDA-MB-435 [8] = test: Growth inhibition of human MDA-MB-435 cells by sulforhodamine B assay; type: functional
SK-MEL-2 = test: Growth inhibition of human SK-MEL-2 cells by sulforhodamine B assay; type: functional
SK-MEL-28 = test: Growth inhibition of human SK-MEL-28 cells by sulforhodamine B assay; type: functional
SK-MEL-5 = test: Growth inhibition of human SK-MEL-5 cells by sulforhodamine B assay; type: functional
UACC-62 = test: Growth inhibition of human UACC62 cells by sulforhodamine B assay; type: functional
IGROV-1 = test: Growth inhibition of human IGROV1 cells by sulforhodamine B assay; type: functional
OVCAR-3 = test: Growth inhibition of human OVCAR-3 cells by sulforhodamine B assay; type: functional
OVCAR-4 = test: Growth inhibition of human OVCAR4 cells by sulforhodamine B assay; type: functional
OVCAR-5 = test: Growth inhibition of human OVCAR5 cells by sulforhodamine B assay; type: functional
OVCAR-8 = test: Growth inhibition of human OVCAR8 cells by sulforhodamine B assay; type: functional
NCI/ADR-RES = test: Growth inhibition of human NCI/ADR-RES cells by sulforhodamine B assay; type: functional
SK-OV-3 [9] = test: Growth inhibition of human SKOV3 cells by sulforhodamine B assay; type: functional
786-0 = test: Growth inhibition of human 786-0 cells by sulforhodamine B assay; type: functional
A498 = test: Growth inhibition of human A498 cells by sulforhodamine B assay; type: functional
ACHN = test: Growth inhibition of human ACHN cells by sulforhodamine B assay; type: functional
RXF 393 = test: Growth inhibition of human RXF393 cells by sulforhodamine B assay; type: functional
SN12C = test: Growth inhibition of human SN12C cells by sulforhodamine B assay; type: functional
TK-10 = test: Growth inhibition of human TK10 cells by sulforhodamine B assay; type: functional
UO-31 = test: Growth inhibition of human UO31 cells by sulforhodamine B assay; type: functional
PC-3 = test: Growth inhibition of human PC3 cells by sulforhodamine B assay; type: functional
DU-145 = test: Growth inhibition of human DU145 cells by sulforhodamine B assay; type: functional
MCF7 = test: Growth inhibition of human MCF7 cells by sulforhodamine B assay; type: functional
MDA-MB-231 = test: Growth inhibition of human MDA-MB-231 cells by sulforhodamine B assay; type: functional
[10] = Growth inhibition of human Hs 578T cells by sulforhodamine B assay; type: functional
MDA-MB-468 = test: Growth inhibition of human MDA-MB-468 cells by sulforhodamine B assay; type: functional
MDA-MB-435 [11] = test: Cell cycle arrest in human MDA-MB-435 cells assessed as formation of aberrant mitotic spindles at 850 nM after 24 hrs using propidium iodide staining by flow cytometry; type: functional, cell-based
MDA-MB-435 [12] = test: Cell cycle arrest in human MDA-MB-435 cells assessed as mitotic accumulation at 850 nM after 24 hrs using propidium iodide staining by flow cytometry; type: functional, cell-based
In short: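 Cells were then harvested, stained with Krishan's reagent (propidium iodide) and analysed by flow cytometry. Data are plotted as propidium iodide intensity versus number of events.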

Bos taurus = organism: Bos taurus; test: Displacement of [3H]colchicine from bovine brain tubulin at 5 uM after 10 mins

**Q.** What does the source list for `COc1cc2c(cc1O)CC[C@@H]1[C@@H]2CC[C@]2(C)[C@@H](O)CC[C@@H]12` [2-METHOXYESTRADIOL]?
**A.** IC50 (SK-OV-3 [1]): 0.867 µM; IC50 (SK-OV-3 [2]): 2.27 µM; Ratio (SK-OV-3 [3]): 2.6; IC50 (HeLa [4]): 0.586 µM; Ratio (HeLa [5]): 1

**Q.** For `COc1ccc(Nc2[nH]c(C)nc3nccc2-3)cc1`, which IC50 (MDA-MB-435 [6]) is on record?
**A.** > 10 µM

**Q.** Which results are given for `COc1ccc(/C=C\c2cc(OC)c(OC)c(OC)c2)cc1OP(=O)(O)O` [FOSBRETABULIN]?
**A.** IC50 (SK-OV-3 [1]): 0.0045 µM; IC50 (SK-OV-3 [2]): 0.0066 µM; Ratio (SK-OV-3 [3]): 1.5; IC50 (HeLa [7]): 0.0047 µM; IC50 (HeLa [4]): 0.0057 µM; Ratio (HeLa [5]): 1.2

**Q.** Which results are given for `COc1ccc(N(C)c2nc(C)nc3[nH]ccc23)cc1`?
**A.** GI50 (CCRF-CEM): 0.315 µM; GI50 (HL-60(TB)): 0.19 µM; GI50 (K562): 0.179 µM; GI50 (MOLT-4): 0.503 µM; GI50 (SR): 0.0876 µM; GI50 (A549): 0.723 µM; GI50 (EKVX): 0.875 µM; GI50 (HOP-62): 0.291 µM; GI50 (HOP-92): 4.8 µM; GI50 (NCI-H226): 0.623 µM; GI50 (NCI-H23): 0.438 µM; GI50 (NCI-H322M): 0.428 µM; GI50 (NCI-H460): 0.351 µM; GI50 (NCI-H522): 0.0402 µM; GI50 (COLO 205): 0.243 µM; GI50 (HCC 2998): 0.271 µM; GI50 (HCT-15): 0.275 µM; GI50 (HT-29): 0.279 µM; GI50 (KM12): 0.181 µM; GI50 (SW-620): 0.246 µM; GI50 (SF-268): 0.449 µM; GI50 (SF-295): 0.269 µM; GI50 (SF-539): 0.288 µM; GI50 (SNB-19): 0.612 µM; GI50 (SNB-75): 0.185 µM; GI50 (U-251): 0.44 µM; GI50 (LOX IMVI): 0.407 µM; GI50 (M14): 0.218 µM; GI50 (MDA-MB-435 [8]): 0.0442 µM; GI50 (SK-MEL-2): 0.251 µM; GI50 (SK-MEL-28): 0.603 µM; GI50 (SK-MEL-5): 0.177 µM; GI50 (UACC-62): 0.625 µM; GI50 (IGROV-1): 0.34 µM; GI50 (OVCAR-3): 0.192 µM; GI50 (OVCAR-4): 7.73 µM; GI50 (OVCAR-5): 1.67 µM; GI50 (OVCAR-8): 0.639 µM; GI50 (NCI/ADR-RES): 0.164 µM; GI50 (SK-OV-3 [9]): 0.248 µM; GI50 (786-0): 0.433 µM; GI50 (A498): 0.198 µM; GI50 (ACHN): 0.556 µM; GI50 (RXF 393): 0.226 µM; GI50 (SN12C): 0.854 µM; GI50 (TK-10): 0.39 µM; GI50 (UO-31): 0.307 µM; GI50 (PC-3): 0.509 µM; GI50 (DU-145): 0.269 µM; GI50 (MCF7): 0.314 µM; GI50 (MDA-MB-231): 1.26 µM; GI50 [10]: 0.249 µM; GI50 (MDA-MB-468): 0.208 µM; Activity (MDA-MB-435 [11]): Active; Activity (MDA-MB-435 [12]): Active; IC50 (SK-OV-3 [1]): 0.278 µM; IC50 (SK-OV-3 [2]): 0.435 µM; IC50 (HeLa [7]): 0.27 µM; IC50 (HeLa [4]): 0.186 µM; inhibition (Bos taurus): 70%

**Q.** Which IC50 (MDA-MB-435 [6]) does the source give for `COc1ccc(Nc2nc(C)nc3c2CC(C)C3)cc1` (racemic) here?
**A.** > 10 µM
